Blank lines part the entries; values can stand above or below the compound they belong to.
Assays:
[1] = Kinetic parameter of epimerization at a salt concentration (0.01 M) of in Tris.HCl buffer(pH 9.0) and 37 degree C (or )in RMPI 1640 cell culture medium containing 10%FCS; format: ADME, cell-based; conditions: rmpi 1640, pH 9
Method in brief: (§1)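 Starting nucleoside (3 mg, 0.012 mmol) in 1 mL Tris-HCl (pH 7.5–10.3; 10 mM unless salt varied to 0.01–1 M at pH 9.0) or RPMI 1640 with 10% FCS, 37 °C. Timed samples analyzed by C-18 HPLC, 2.5% aqueous MeOH, 254 nm; peak areas corrected by ε. Rate constants k12, k21, k13, k23 obtained by nonlinear least-squares fit to compartment model; t1/2 reported.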

[2] = Kinetic parameter of epimerization at a salt concentration (0.1 M) of in Tris.HCl buffer(pH 9.0) and 37 degree C (or )in RMPI 1640 cell culture medium containing 10%FCS; format: ADME, cell-based; conditions: rmpi 1640, pH 9; method in brief: as §1
[3] = Kinetic parameter of epimerization at a salt concentration (1 M) of in Tris.HCl buffer(pH 9.0) and 37 degree C (or )in RMPI 1640 cell culture medium containing 10%FCS; format: ADME, cell-based; conditions: rmpi 1640, pH 9; method in brief: as §1
[4] = Kinetic parameter of epimerization in Tris.HCl buffer at a pH 10.0 (or )in RMPI 1640 cell culture medium containing 10%FCS; format: ADME, cell-based; conditions: rmpi 1640, pH 10; method in brief: as §1
[5] = Kinetic parameter of epimerization in Tris.HCl buffer at a pH 7.5 (or )in RMPI 1640 cell culture medium containing 10%FCS; format: ADME, cell-based; conditions: rmpi 1640, pH 7.5; method in brief: as §1
[6] = Kinetic parameter of epimerization in Tris.HCl buffer at a pH 8.0 (or )in RMPI 1640 cell culture medium containing 10%FCS; format: ADME, cell-based; conditions: rmpi 1640, pH 8; method in brief: as §1
[7] = Kinetic parameter of epimerization in Tris.HCl buffer at a pH 9.0 (or )in RMPI 1640 cell culture medium containing 10%FCS; format: ADME, cell-based; conditions: rmpi 1640, pH 9; method in brief: as §1
[8] = Kinetic parameter of epimerization in Tris.HCl buffer at a pH 9.6 (or )in RMPI 1640 cell culture medium containing 10%FCS; format: ADME, cell-based; conditions: rmpi 1640, pH 9.6; method in brief: as §1
[9] = Kinetic parameter of epimerization in Tris.HCl buffer at a pH 10.0(or )in RMPI 1640 cell culture medium containing 10%FCS; format: ADME, cell-based; conditions: rmpi 1640, pH 10; method in brief: as §1
[10] = Degradation of CNDAC at 0.01 M concentration in Tris-degrees C; format: ADME; conditions: Tris buffer; method in brief: as §1
[11] = Degradation of CNDAC at 0.1 M concentration in Tris-degrees C; format: ADME; conditions: Tris buffer; method in brief: as §1
[12] = Degradation of CNDAC at 10 pH in Tris-degrees C; format: ADME; conditions: Tris buffer, pH 10; method in brief: as §1
[13] = Degradation of CNDAC at 7.5 pH in Tris-degrees C; format: ADME; conditions: Tris buffer, pH 7.5; method in brief: as §1
[14] = Degradation of CNDAC at 8 pH in Tris-degrees C; format: ADME; conditions: Tris buffer, pH 8; method in brief: as §1
[15] = Degradation of CNDAC at 9 pH in Tris-degrees C; format: ADME; conditions: Tris buffer, pH 9; method in brief: as §1
[16] = Degradation of CNDAC at 9.6 pH in Tris-degrees C; format: ADME; conditions: Tris buffer, pH 9.6; method in brief: as §1
MKN-74 [17] = test: In Vitro cell growth inhibitory activity of CNDAC Stomach Carcinoma MKN-74 (1*10e3) cell lines on 20-min exposure; format: functional, cell-based, Homo sapiens
Method in brief: (§2)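 MTT assay. Cells seeded (WiDr 5×10^2, SBC-5 2.5×10^2, MKN-74 1×10^3 per well), 24 h preincubation at 37 °C, 5% CO2. Graded drug concentrations added in tetraplicate for 20 min or 48 h, then washed three times with medium and cultured to 6 days from drug addition. MTT 1 mg/mL for 4 h, DMSO solubilization, A540. IC50 read graphically from dose-response curve.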

MKN-74 [18] = test: In Vitro cell growth inhibitory activity of CNDAC Stomach Carcinoma MKN-74 (1*10e3) cell lines on 48-h exposure; format: functional, cell-based, Homo sapiens; method in brief: as §2
Mus musculus [19] = test: In vivo antileukemic activity of CNDAC against P388 mouse leukemic cells by ip administration of dose 100 (mg/kg/day); format: functional
Method in brief: (§3)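 Female CDF1 mice, 6 weeks old (n = 6), implanted ip with 1×10^6 viable P388 cells maintained by weekly ip passage in DBA/2 mice. Drug in saline (0.1 mL/10 g body weight) given ip on days 1–5. T/C is treated vs untreated median survival time. Weight change is day 7 minus day 1 average.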

Mus musculus [20] = test: In vivo antileukemic activity of CNDAC against P388 mouse leukemic cells by ip administration of dose 200 (mg/kg/day); format: functional; method in brief: as §3
Mus musculus [21] = test: In vivo antileukemic activity of CNDAC against P388 mouse leukemic cells by ip administration of dose 50 (mg/kg/day); format: functional; method in brief: as §3
Mus musculus [22] = test: In vivo antileukemic activity of CNDAC against P388 mouse leukemic cells by ip administration of dose 25 (mg/kg/day); format: functional; method in brief: as §3
SBC-5 [23] = test: In Vitro cell growth inhibitory activity of CNDAC against Small Cell Lung Carcinoma-5 (2.5*10e2) cells on 20-min exposure; format: functional, cell-based; conditions: Homo sapiens, SBC-5, 20 min; method in brief: as §2
SBC-5 [24] = test: In Vitro cell growth inhibitory activity of CNDAC against Small Cell Lung Carcinoma-5 (2.5*10e2) cells on 48-h exposure; format: functional, cell-based, Homo sapiens; method in brief: as §2
WiDr [25] = test: In Vitro cell growth inhibitory activity of CNDAC against Human Colon Carcinoma WiDr 5*10e2 cells on 20- min exposure; format: functional, cell-based; method in brief: as §2
WiDr [26] = test: In Vitro cell growth inhibitory activity of CNDAC against Human Colon Carcinoma WiDr 5*10e2 cells on 48-h exposure; format: functional, cell-based; method in brief: as §2
[27] = Degradation of CNDAC at 1 M concentration in Tris-degrees C; format: ADME; conditions: Tris buffer; method in brief: as §1

K12 [1]: 0.88 h⁻¹
K13+K23 [1]: 0.09 h⁻¹
K21 [1]: 0.6 h⁻¹
K12 [2]: 1.88 h⁻¹
K13+K23 [2]: 0.19 h⁻¹
K21 [2]: 1.16 h⁻¹
K12 [3]: 2.31 h⁻¹
K13+K23 [3]: 0.3 h⁻¹
K21 [3]: 1.35 h⁻¹
K12 [4]: 6.18 h⁻¹
K13+K23 [4]: 0.69 h⁻¹
K12 [5]: 0.062 h⁻¹
K13+K23 [5]: 0.009 h⁻¹
K21 [5]: 0.037 h⁻¹
K12 [6]: 0.22 h⁻¹
K13+K23 [6]: 0.02 h⁻¹
K21 [6]: 0.14 h⁻¹
K12 [7]: 0.88 h⁻¹
K13+K23 [7]: 0.09 h⁻¹
K21 [7]: 0.6 h⁻¹
K12 [8]: 2.14 h⁻¹
K13+K23 [8]: 0.26 h⁻¹
K21 [8]: 1.41 h⁻¹
K21 [9]: 4.07 h⁻¹
half-life [10]: 60 min
half-life [11]: 30 min
half-life [12]: 8.4 min
half-life [13]: 38 h
half-life [14]: 240 min
half-life [15]: 60 min
half-life [16]: 27 min
IC50 (MKN-74 [17]): 24.9 µM
IC50 (MKN-74 [18]; Homo sapiens, MKN-74, 48 h): 0.15 µM
half-life [27]: 21 min
Structure (SMILES): N#C[C@H]1[C@H](O)[C@@H](CO)O[C@H]1n1ccc(N)nc1=O (stereo in doubt; form 1) [TAS-109]
T/C (Mus musculus [19]): 311%
T/C (Mus musculus [20]): 333%
T/C (Mus musculus [21]): 300%
T/C (Mus musculus [22]): 300%
Weight change (Mus musculus [22]): 0.3 g
IC50 (SBC-5 [23]): 7.14 µM
IC50 (SBC-5 [24]; Homo sapiens, SBC-5, 48 h): 0.222 µM
IC50 (WiDr [25]): 16.5 µM
IC50 (WiDr [26]; Homo sapiens, WiDr, 48 h): 0.157 µM

IC50 (MKN-74 [17]): 265 µM
IC50 (MKN-74 [18]; mkn-74): 0.206 µM
Structure (SMILES): N#C[C@H]1[C@H](O)[C@@H](CO)O[C@H]1n1ccc(N)nc1=O (stereo in doubt; form 2) [TAS-109]
T/C (Mus musculus [19]): 180%
Weight change (Mus musculus [19]): 0.7 g
T/C (Mus musculus [20]): 203%
Weight change (Mus musculus [20]): 0.9 g
T/C (Mus musculus [21]): 164%
Weight change (Mus musculus [21]): 0.9 g
T/C (Mus musculus [22]): 138%
Weight change (Mus musculus [22]): 1.6 g
IC50 (SBC-5 [23]): 7.14 µM
IC50 (SBC-5 [24]; sbc-5): 0.367 µM
IC50 (WiDr [25]): 16.5 µM
IC50 (WiDr [26]; widr): 0.306 µM

Reference: ChEMBL document CHEMBL1128606, “Nucleosides and nucleotides. 141. Chemical stability of a new antitumor nucleoside, 2'-C-cyano-2'-deoxy-1-beta-D-arabino-pentofuranosylcytosine in alkaline medium: formation of 2'-C-cyano-2'-deoxy-1-beta-D-ribo-pentofuranosylcytosine and its antitumor activity” (J Med Chem, 1995)
